Data taken from ChEMBL document CHEMBL2057182, “Synthesis and biological evaluation of α-methylidene-δ-lactones with 3,4-dihydrocoumarin skeleton” (Bioorg Med Chem, 2012).
Converted amounts (≈) assume the structure as drawn.

How the values were obtained:
HL-60 = assay: Cytotoxicity against human HL60 cells after 48 hrs by MTT assay; format: functional, cell-based; details: HL-60, 48 h
Method in brief: (§1)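 ECACC cells; leukemias in RPMI 1640, MCF-7 and HT-29 in DMEM, each with 10% heat-inactivated FBS plus penicillin/streptomycin, 37 °C, 5% CO2. 8 × 10^3 cells/well seeded, compounds added after 24 h at 10^-7 to 10^-3 M (DMSO diluted in medium) for 48 h. MTT 2 h, formazan dissolved in DMSO, A560 against untreated control. IC50 from concentration–response curves, mean ± SD of at least three experiments.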

MCF7 = assay: Cytotoxicity against human MCF7 cells after 48 hrs by MTT assay; format: functional, cell-based; details: MCF7, 48 h; method in brief: as §1
NALM-6 = assay: Cytotoxicity against human NALM6 cells after 48 hrs by MTT assay; format: functional, cell-based; details: NALM-6, 48 h; method in brief: as §1
HT-29 = assay: Cytotoxicity against human HT-29 cells after 48 hrs by MTT assay; format: functional, cell-based; details: HT-29, 48 h; method in brief: as §1
HUVEC = assay: Cytotoxicity against human HUVEC cells after 48 hrs by MTT assay; format: cell-based
Method in brief: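 HUVECs cultured as the supplier directs, used at passages 3–8, 37 °C, 5% CO2. Seeded at 8 × 10^3/well, treated after 24 h with compounds at 10^-7 to 10^-3 M (DMSO diluted in complete medium) for 48 h. MTT 2 h, DMSO-solubilized formazan read at 560 nm against untreated cells. IC50 from concentration–response curves, at least three experiments.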

Enterococcus faecalis = assay: Antibacterial activity against Enterococcus faecalis ATCC 29212 after 24 hrs by broth microdilution assay; format: functional; details: ATCC 29212, 24 h
Method in brief: (§2)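 MIC by broth microdilution per CLSI, compounds from 20.0 mg/mL DMSO stocks tested at 3.125–400.0 µg/mL (eight twofold dilutions) in Mueller-Hinton broth or RPMI-1640. MIC is the concentration that inhibits growth during 24 h culture, turbidity equal to blank A600 (0.06). Highest final DMSO 2.0%.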

Staphylococcus aureus [1] = assay: Antibacterial activity against methicillin-resistant Staphylococcus aureus A3 patient isolate incubated for 24 hrs followed by washout measured after 24 hrs by broth microdilution assay; format: functional; details: A3, 24 h
Method in brief: (§3)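 MBC: after the 24 h broth microdilution MIC run (3.125–400.0 µg/mL in Mueller-Hinton broth, DMSO at most 2.0%), 10 µL from the MIC, 2× MIC and 4× MIC wells was subcultured into compound-free broth for 24 h. MBC is the lowest concentration with no visible growth, i.e. at least 99.9% kill of the original inoculum; bactericidal if MBC is at most 4× MIC.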

Staphylococcus aureus [2] = assay: Antibacterial activity against methicillin-resistant Staphylococcus aureus A7 patient isolate incubated for 24 hrs followed by washout measured after 24 hrs by broth microdilution assay; format: functional; details: A7, 24 h; method in brief: as §3
Pseudomonas aeruginosa = assay: Antibacterial activity against Pseudomonas aeruginosa NCTC 6749 after 24 hrs by broth microdilution assay; format: functional; details: NCTC 6749, 24 h; method in brief: as §2
Escherichia coli = assay: Antibacterial activity against Escherichia coli NCTC 8196 after 24 hrs by broth microdilution assay; format: functional; details: NCTC 8196, 24 h; method in brief: as §2
Staphylococcus aureus [3] = assay: Antibacterial activity against methicillin-resistant Staphylococcus aureus D5 patient isolate incubated for 24 hrs followed by washout measured after 24 hrs by broth microdilution assay; format: functional; details: D5, 24 h; method in brief: as §3
Staphylococcus aureus [4] = assay: Antibacterial activity against methicillin-sensitive Staphylococcus aureus ATCC 29213 after 24 hrs by broth microdilution assay; format: functional; details: ATCC 29213, 24 h
Method in brief: (§4)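 Broth microdilution in Mueller-Hinton broth, compounds from 20.0 mg/mL DMSO stocks tested over 3.125–400.0 µg/mL (eight twofold dilutions), DMSO at most 2.0% final. MIC is the lowest concentration inhibiting growth over 24 h culture, with turbidity equal to the A600 of a medium blank (0.06). Run under CLSI guidance with ATCC quality-control strains.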

Candida albicans = assay: Antifungal activity against Candida albicans ATCC 10231 after 24 hrs by broth microdilution assay; format: functional; details: ATCC 10231, 24 h; method in brief: as §2
Staphylococcus aureus [5] = assay: Antibacterial activity against methicillin-resistant Staphylococcus aureus A3 patient isolate after 24 hrs by broth microdilution assay; format: functional; details: A3, 24 h; method in brief: as §4
Staphylococcus aureus [6] = assay: Antibacterial activity against methicillin-resistant Staphylococcus aureus A7 patient isolate after 24 hrs by broth microdilution assay; format: functional; details: A7, 24 h; method in brief: as §4
Staphylococcus aureus [7] = assay: Antibacterial activity against methicillin-sensitive Staphylococcus aureus ATCC 29213 incubated for 24 hrs followed by washout measured after 24 hrs by broth microdilution assay; format: functional; details: ATCC 29213, 24 h; method in brief: as §3
Staphylococcus aureus [8] = assay: Antibacterial activity against methicillin-resistant Staphylococcus aureus D5 patient isolate after 24 hrs by broth microdilution assay; format: functional; details: D5, 24 h; method in brief: as §4
[9] = Therapeutic index ratio of IC50 for human HUVEC cells to IC50 for human NALM6 cells; format: cell-based; details: HUVEC cells versus NALM6 cells, read-out: Ratio IC50
[10] = Therapeutic index ratio of IC50 for human HUVEC cells to IC50 for human HL60 cells; format: cell-based; details: HUVEC cells versus HL60 cells
[11] = Therapeutic index ratio of IC50 for human HUVEC cells to IC50 for human MCF7 cells; format: cell-based; details: HUVEC cells versus MCF7 cells, read-out: Ratio IC50

Structure (SMILES) | IC50 (HL-60) | IC50 (MCF7) | IC50 (NALM-6) | IC50 (HT-29) | IC50 (HUVEC) | also measured
C=C1C(=O)Oc2cc(OC)cc(OC)c2C1C (centres undefined) | 5.2 µM | 4.1 µM | 6 µM | 7.2 µM |  | 
C=CC1C(=C)C(=O)Oc2cc(OC)ccc21 (centres undefined) | 51.7 µM | 62 µM | 56.6 µM | 42 µM | 57.3 µM | 
C=C1C(=O)Oc2cc(OC)cc(OC)c2C1C(C)C (centres undefined) | 1.3 µM | 2.1 µM | 3 µM | 2.2 µM |  | 
C=CC1C(=C)C(=O)Oc2ccc3ccccc3c21 (centres undefined) | 5.7 µM | 4.7 µM | 6 µM | 9.7 µM | 6.1 µM | 
C=C1C(=O)Oc2cc3c(cc2C1C)OCO3 (centres undefined) | 59.4 µM | 40.9 µM | 60.7 µM | 38.4 µM |  | 
C=C1C(=O)Oc2cc(OC)ccc2C1CCCC (centres undefined) | 5.4 µM | 7.1 µM | 6.2 µM | 10.2 µM | 5.1 µM | MIC (Enterococcus faecalis): 200 µg/mL (≈ 812 µM); MBC (Staphylococcus aureus [1]): 100 µg/mL (≈ 406 µM); MBC (Staphylococcus aureus [2]): 100 µg/mL (≈ 406 µM); MIC (Pseudomonas aeruginosa): > 400 µg/mL; MIC (Escherichia coli): > 400 µg/mL; MBC (Staphylococcus aureus [3]): 200 µg/mL (≈ 812 µM); MIC (Staphylococcus aureus [4]): 50 µg/mL (≈ 203 µM); MIC (Candida albicans): > 400 µg/mL; MIC (Staphylococcus aureus [5]): 50 µg/mL (≈ 203 µM); MIC (Staphylococcus aureus [6]): 50 µg/mL (≈ 203 µM); MBC (Staphylococcus aureus [7]): 100 µg/mL (≈ 406 µM); MIC (Staphylococcus aureus [8]): 50 µg/mL (≈ 203 µM)
C=C1C(=O)Oc2ccc3ccc(O)cc3c2C1C(C)C (centres undefined) | 0.58 µM | 0.36 µM | 0.59 µM | 0.49 µM |  | 
C=C1C(=O)Oc2cc(OC)cc(OC)c2C1CCCC (centres undefined) | 3.4 µM | 3.3 µM | 4.6 µM | 5.2 µM |  | 
C=C1C(=O)Oc2ccc3ccc(O)cc3c2C1CCCC (centres undefined) | 0.62 µM | 1.88 µM | 0.56 µM | 1.73 µM |  | 
C=C1C(=O)Oc2ccc3ccccc3c2C1C (centres undefined) | 4.8 µM | 5.17 µM | 5.5 µM | 7.26 µM | 6.69 µM | 
C=C1C(=O)Oc2cc(OC)ccc2C1C(C)C (centres undefined) | 0.56 µM | 0.87 µM | 0.85 µM | 1.7 µM | 3.12 µM | selectivity ratio [9]: 4; MIC (Pseudomonas aeruginosa): > 400 µg/mL; selectivity ratio [10]: 5.6; MIC (Escherichia coli): > 400 µg/mL; selectivity ratio [11]: 4; MIC (Candida albicans): > 400 µg/mL
C=C1C(=O)Oc2ccc3ccc(O)cc3c2C1C (centres undefined) | 5.81 µM | 6.22 µM | 5.77 µM | 4.3 µM |  | 
C=C1C(=O)Oc2ccc3ccccc3c2C1C(C)C (centres undefined) | 0.7 µM | 0.48 µM | 0.72 µM | 2.67 µM | 4.03 µM | selectivity ratio [9]: 5.6; MIC (Pseudomonas aeruginosa): > 400 µg/mL; selectivity ratio [10]: 5.8; MIC (Escherichia coli): > 400 µg/mL; selectivity ratio [11]: 8; MIC (Candida albicans): > 400 µg/mL
C=CC1C(=C)C(=O)Oc2cc(OC)cc(OC)c21 (centres undefined) | 8.4 µM | 6.2 µM | 9.3 µM | 5.9 µM |  | 
C=C1C(=O)Oc2cc(OC)ccc2C1C (centres undefined) | 54.5 µM | 73 µM | 53.6 µM | 70 µM | 57.4 µM | 
C=C1C(=O)Oc2cc3c(cc2C1C(C)C)OCO3 (centres undefined) | 3.3 µM | 0.87 µM | 0.7 µM | 1.5 µM |  | 
C=C1C(=O)Oc2ccc3ccccc3c2C1CCCC (centres undefined) | 0.72 µM | 2.75 µM | 2.1 µM | 2.9 µM | 3.83 µM | MIC (Enterococcus faecalis): 25 µg/mL (≈ 93.9 µM); MBC (Staphylococcus aureus [1]): 6.25 µg/mL (≈ 23.5 µM); MBC (Staphylococcus aureus [2]): 6.25 µg/mL (≈ 23.5 µM); MIC (Pseudomonas aeruginosa): > 400 µg/mL; MIC (Escherichia coli): > 400 µg/mL; MBC (Staphylococcus aureus [3]): 6.25 µg/mL (≈ 23.5 µM); MIC (Staphylococcus aureus [4]): 6.25 µg/mL (≈ 23.5 µM); MIC (Candida albicans): > 400 µg/mL; MIC (Staphylococcus aureus [5]): 3.12 µg/mL (≈ 11.7 µM); MIC (Staphylococcus aureus [6]): 6.25 µg/mL (≈ 23.5 µM); MBC (Staphylococcus aureus [7]): 12.5 µg/mL (≈ 46.9 µM); MIC (Staphylococcus aureus [8]): 3.12 µg/mL (≈ 11.7 µM)
C=C1C(=O)Oc2cc3c(cc2C1CCCC)OCO3 (centres undefined) | 0.75 µM | 0.54 µM | 0.6 µM | 1.8 µM |  | 
C=CC1C(=C)C(=O)Oc2cc3c(cc21)OCO3 (centres undefined) | 7.85 µM | 9.8 µM | 7.82 µM | 6.2 µM |  | 
C=CC1C(=C)C(=O)Oc2ccc3ccc(O)cc3c21 (centres undefined) | 3.43 µM | 4.8 µM | 0.79 µM | 6.5 µM |  | 
